Source: PubChem
Lmaj promast = Leishmania major promastigote growth inhibition, primary screen. Leishmania major promastigotes, resazurin fluorescence viability. inhibition, % at 10 µM. actives 9% (n = 200,000); in the data active means inhibition above about 50%;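 further: promastigotes grown with compound for 44 hours at 28 °C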
CHOP UPR activ = activators of apoptotic CHOP UPR arm, primary screen, cell-based, CHO-CHOP luciferase reporter, luminescence, uHTS; actives 0.34% (n = 330,000); UPR activation; percent of tunicamycin response over DMSO baseline; AID 449763, 2010; activation, % at 10 µM;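 active means at 10 µM dose, activation of 40% or more, normalized to positive control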;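 further: 100% = tunicamycin at 10 µg/mL and 0% = DMSO alone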
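Assay system: CHO-CHOP cells, stable luciferase reporter of PERK-eIF2a-CHOP signalling / Buffer or medium: F12 plus 10% serum / Compound dosing: one dose, 10 µM in 0.5% DMSO / Times: 6 h compound treatment, 37 °C / Technique: luciferase luminescence / Read-out: % reporter activation, DMSO baseline versus tunicamycin full activation / Benchmarks: tunicamycin and DMSO controls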
T cruzi inh = inhibitors of intracellular T. cruzi growth, primary screen, luminescence, NIH3T3 host cells; inhibition, % (test concentration not listed); actives 1.4% (n = 300,000); T. cruzi beta-gal in NIH3T3, 90 h;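 active means mean inhibition across valid replicates above about 55%, limit read from the data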;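 further: signal also drops with host cell toxicity which is not excluded here; 0% = plate median of DMSO wells and 100% = zero luminescence signal; higher percent means less beta-gal luminescence so fewer parasites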
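Material: NIH/3T3 host cells with β-galactosidase reporter T. cruzi; Input: 5,000 host fibroblasts per well; Medium: DMEM, 2% fetal bovine serum; Compound: 50 nL DMSO compound solution per well; Schedule: 3 h host attachment, then at least 90 h co-culture; Detection: luminescent β-galactosidase signal after 60 min lysis.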
XBP1 UPR activ = activators of adaptive XBP1 UPR arm, primary screen, cell-based, CHO-XBP1 luciferase reporter, luminescence, uHTS | IRE1-XBP1 UPR activation; percent of tunicamycin response, DMSO as zero | activation, % at 20 µM | actives 0.33% (n = 330,000) | AID 463104, 2010;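 active means versus positive control, 20 µM dose yields 30% or more activation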;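 further: 100% = tunicamycin at 10 µg/mL and 0% = DMSO only wells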
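Material – CHO cell line with stable XBP1 luciferase reporter · Buffer or medium – F12 plus 10% FBS · Compound – single point, 20 µM final compound, 1% DMSO · Schedule – 16-18 h cell attachment at 37 °C, then 6 h compound exposure · Signal – Steady-Glo luminescence read · Benchmarks – high control tunicamycin 10 µg/mL final, low control DMSO vehicle only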
CHOP inh = inhibitors of CHOP promoter induction, primary screen, cell-based, unfolded protein response, luciferase reporter. CHO-K1 CHOP-promoter luciferase, tunicamycin-induced, 15-18 h. inhibition, % at 10 µM. actives 3.8% (n = 220,000);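 active means compounds that reduced the stress-induced luciferase reporter signal by more than about 70% of percent inhibition, limit read from the data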;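 further: 0% = tunicamycin plus vehicle and 100% = wells without tunicamycin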
Dynein transport = inhibitors of GR-EGFP nuclear translocation, primary screen, dynein cargo transport inhibitor project, imaging, high-content, 3617.4 mouse cells; z-score, hits read low; actives 0.47% (n = 220,000); test concentration mostly 20 µM; stimulated with dexamethasone, 1 µM; active compounds read low;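 active means plate z-score of nuclear minus cytoplasmic receptor signal below a set negative limit, without overly bright fluorescence or cell loss, cut at about -3.5 in these data, passing the limit was not always enough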;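 further: z-score of nuclear minus cytoplasmic ring GR-EGFP intensity difference per well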
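Buffer or medium: tetracycline-free induction medium containing charcoal-stripped FBS / Reagent: dexamethasone agonist, 1.0 µM final, for 30 min / Technique: automated 10x imaging of fixed Hoechst-stained cells / Times: induction 48 h, compound 1 h, agonist 30 min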
An asterisk follows results filed as active; x = no result given. The full list was thinned out, with hits kept by preference.

SMILES | Lmaj promast | CHOP UPR activ | T cruzi inh | XBP1 UPR activ | CHOP inh | Dynein transport
Cn1c(=O)n(Cc2ccccc2)c(=O)c2c1nc1n2CCCN1CCc1ccccc1 | 100.4* | -1.2 | 14.7 | 0.6 | 41.9 | -0.837
Cc1cc(OCC(O)CN)ccc1Cl (stereo not drawn) | 92.3* | 0.8 | -16.2 | 3.7 | -6.1 | 0.0868
Cc1ccc2nc(N(CCCN(C)C)C(=O)c3ccc(S(=O)(=O)N(C)C)cc3)sc2c1 | 37.3 | 3.3 | 52.7 | -0.5 | 10.6 | -1.06
CC(O)CNCCNCc1c(OCc2ccccc2)ccc2ccccc12 (stereo not drawn) | 100.7* | -0.1 | 21.5 | 0.5 | -31.6 | -0.912
CCN(CC)CCCOc1ccc(C)cc1Br | 93.7* | -1.5 | 4.5 | -1.5 | 33.6 | 1.06
CCC[n+]1c2ccccc2cc2ccccc21 | x | -2.7 | 60.5* | 0.8 | x | x
CCOc1cc(S(=O)(=O)n2cc(-c3ccc(F)cc3)c(N)n2)cc(OCC)c1OCC | 33.3 | -4.5 | 22.0 | -3.1 | 74.1* | 0.546
O=C(/C=C/c1ccc(S(=O)(=O)NCc2ccco2)cc1)NCc1cccc(Cl)c1 | 93.5* | -0.1 | -4.4 | -2.5 | 2.7 | 0.744
COC(=O)c1ccc(NC(=O)C2CCCN2C(=O)OCc2ccccc2)cc1 (stereo not drawn) | x | 0.6 | 2.6 | -1.8 | x | x
CCOC(=O)C1C(C)=C(Nc2ccc(OC)cc2)C(=O)N1c1ccc(OC)cc1 (stereo not drawn) | -5.8 | -0.5 | -7.5 | -1.8 | -1.3 | 0.136
COc1cc(C)c(S(=O)(=O)N2CCN=C2c2ccccc2)cc1C | 93.5* | -2.5 | -16.6 | -2.9 | 13.1 | 2.68
O=[N+]([O-])c1ccc(C(O)C[n+]2ccccc2)cc1 (stereo not drawn) | x | -1.5 | -9.4 | -1.6 | x | x
C=CCOc1cccc(C(=O)/C=C2/C(=O)Nc3ccccc32)c1 | x | 85.6* | 44.5 | 0.2 | x | x
CN(C)c1ccc(N=c2sc3ccccc3n2C)cc1 | 98.3* | 4.3 | 31.0 | 0.5 | 69.0 | -0.873
Cc1ccc(N2C(=O)C3CC(c4ccccc4)=C4C5C=CC(C6C(=O)N(c7ccc(C)cc7C)C(=O)C56)C4C3C2=O)c(C)c1 (stereo not drawn) | 77.8* | -0.7 | 59.3* | -0.9 | 20.5 | 0.332
CCN(CC)NC(=S)Nc1ccccc1 | -1.2 | -0.3 | -3.6 | -0.7 | 5.5 | -0.485
O=C(NCc1ccco1)c1cc([N+](=O)[O-])ccc1Cl | 4.2 | -0.5 | 12.4 | -0.7 | 7.3 | 0.177
O=C(NNC(=S)NC1CCCCC1)c1sc2ccccc2c1Cl | -6.4 | 0.7 | -17.1 | -0.1 | 16.6 | 1.2
Cc1ccsc1/C=N/NC(=O)c1ccccn1 | 59.5* | 1.6 | -8.8 | 1.9 | 40.8 | 0.355
Cc1cc(C)n(S(=O)(=O)c2ccc3oc(=O)ccc3c2)n1 | x | -1.6 | -7.8 | -1.1 | x | x
CCN(c1cccc(C)c1)S(=O)(=O)c1ccc2c(c1)N(C(C)=O)CCS2 | x | -0.9 | 4.9 | 2.9 | x | x
COc1ccc2[nH]c(C)c(C(=O)CN3CCN(C/C=C/c4ccccc4)CC3)c2c1 | 62.2* | 1.5 | 31.9 | -1.6 | -6.3 | 0.854
COc1cccc(C2CC(c3cccs3)=NN2C(=O)CCC(=O)O)c1OC (stereo not drawn) | x | 2.1 | -11.5 | -0.9 | x | x
Cc1cc(/C=C2\Cc3ccccc3C2=O)c(C)n1-c1ccccc1 | 2.5 | -6.1 | 0.2 | -8.2 | 89.1* | 0.832
Cc1cc(C)n(-c2nc3ccccc3nc2N2CCN(S(=O)(=O)c3ccc4ccccc4c3)CC2)n1 | 53.6* | 1.8 | 34.4 | 3.1 | 11.7 | 0.93
O=C(CSc1nc2ccccc2c(=O)n1-c1ccc(Cl)cc1)c1ccco1 | -2.4 | -0.6 | 33.5 | 3.4 | 74.0* | 0.194
O=C(Nc1cccc2oc(=O)ccc12)c1ccc([N+](=O)[O-])cc1[N+](=O)[O-] | 97.5* | 0.3 | 53.3 | 2.7 | -6.9 | -0.982
